The text below walks through data of ChEMBL document CHEMBL4699650, “SAR Investigation and Discovery of Water-Soluble 1-Methyl-1,4-dihydroindeno[1,2-c]pyrazoles as Potent Tubulin Polymerization Inhibitors” (J Med Chem, 2020).

In general, GI50 refers to the concentration at which growth is held to half of that of the control. As usually defined, the inhibition is the change of the read-out against control, counted positive when it falls.

Data set [1] in a line: Antiproliferation activity against human A549/Taxol cells assessed as cell growth inhibition measured after 72 hrs by MTT assay. In kind it is functional. The procedure, abridged:
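Cells grown in RPMI-1640 with 10% FBS at 37 °C, 5% CO2, seeded at 4−7 × 10³ cells/well and left to adhere overnight. Exposed to a range of concentrations for 72 h, then MTT (2.5 mg/mL stock) added for 4 h. Formazan dissolved in DMSO and absorbance read at 570 nm. GI50 taken as the concentration giving 50% growth inhibition, reported as mean ± SD of at least three independent experiments.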
For orientation: Formazan colour is commonly taken as a measure of viable cells.

For data set [2], the target named is Tubulin beta (Homo sapiens) (UniProt P68371+Q9H4B7+Q13509+P04350+Q3ZCM7+P07437+Q13885+Q9BVA1+Q9BUF5+A6NNZ2). The data set is described as follows: Inhibition of N,N'-Ethylenebis(iodoacetamide) binding to beta-tubulin in human HepG2 cells assessed as reduction in EBI/beta-tubulin adduct formation preincubated for 2 hrs followed by EBI addition and measured after 1.5 hrs by Western blot analysis. In kind it is cell-based. As to conditions: dose microM 0.2-25, time 3.5 hrs. In outline:
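HepG2 seeded 5 × 10⁵ cells/well, adhered overnight. […] Lysate protein (20 μg) run on 10% polyacrylamide gel on ice and transferred to PVDF. Probed with anti-β-tubulin 16 h at 4 °C, then HRP secondary. Chemiluminescence detection.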
(A western blot detects proteins with antibodies after separation by electrophoresis.)

Data set [3] relates to HepG2. Kind of data set: Induction of cell cycle arrest in human HepG2 cells assessed as accumulation in G2/M phase at 5 nM incubated for 24 hrs by propidium iodide staining based flow cytometry (reference value: 12.59%). In kind it is functional. Background: A flow cytometer gives signals particle by particle.
Data set [4] concerns HepG2. Kind of data set: Induction of cell cycle arrest in human HepG2 cells assessed as accumulation in G2/M phase at 10 nM incubated for 24 hrs by propidium iodide staining based flow cytometry (reference value: 12.59%). In kind it is functional.
Data set [5] relates to HepG2. Kind of data set: Induction of cell cycle arrest in human HepG2 cells assessed as accumulation in G1 phase at 20 nM incubated for 24 hrs by propidium iodide staining based flow cytometry (reference value: 60.76%). In kind it is functional.
Data set [6] relates to HepG2. Kind of data set: Induction of cell cycle arrest in human HepG2 cells assessed as accumulation in G2/M phase at 20 nM incubated for 24 hrs by propidium iodide staining based flow cytometry (reference value: 12.59%). The class given is functional.
For data set [7], the system named is HepG2. Kind of data set: Induction of cell cycle arrest in human HepG2 cells assessed as accumulation in G2/M phase incubated for 24 hrs by propidium iodide staining based flow cytometry. The following applies: dose nM 5-20, time 24.0 hrs. The class given is functional.
Data set [8] has as its system HepG2. The data set is described as follows: Induction of apoptosis in human HepG2 cells assessed as late apoptotic cells at 5 nM incubated for 12 hrs by Annexin V-PE and 7-AAD staining based flow cytometry (reference value: 2.79%). The class given is functional. In outline:
(§1)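 HepG2 cells seeded at 3 × 10⁵ cells/well, adhered overnight, exposed at 5, 10 or 20 nM for 12 or 24 h. Harvested into Annexin V binding buffer and stained with annexin V-PE and 7-AAD for 15 min at room temperature in the dark, then analysed by flow cytometry. Gates: live (−/−), early apoptotic (+/−), late apoptotic (+/+), necrotic (−/+).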

For data set [9], the system named is HepG2. The data set is described as follows: Induction of apoptosis in human HepG2 cells assessed as early apoptotic cells at 5 nM incubated for 12 hrs by Annexin V-PE and 7-AAD staining based flow cytometry (reference value: 4.52%). In kind it is functional. In outline:
as §1

For data set [10], the system named is HepG2. Kind of data set: Induction of apoptosis in human HepG2 cells assessed as late apoptotic cells at 10 nM incubated for 12 hrs by Annexin V-PE and 7-AAD staining based flow cytometry (reference value: 2.79%). The class given is functional. In outline: as §1
The test system of data set [11] is HepG2. Kind of data set: Induction of apoptosis in human HepG2 cells assessed as early apoptotic cells at 10 nM incubated for 12 hrs by Annexin V-PE and 7-AAD staining based flow cytometry (reference value: 4.52%). In kind it is functional. The procedure, abridged:
as §1

The test system of data set [12] is HepG2. Kind of data set: Induction of apoptosis in human HepG2 cells assessed as late apoptotic cells at 20 nM incubated for 12 hrs by Annexin V-PE and 7-AAD staining based flow cytometry (reference value: 2.79%). The class given is functional. The procedure, abridged:
as §1

Data set [13] deals with HepG2. Kind of data set: Induction of apoptosis in human HepG2 cells assessed as late apoptotic cells at 5 nM incubated for 24 hrs by Annexin V-PE and 7-AAD staining based flow cytometry (reference value: 2.33 %). In kind it is functional. The procedure, abridged: as §1
The test system of data set [14] is HepG2. The data set is described as follows: Induction of apoptosis in human HepG2 cells assessed as early apoptotic cells at 5 nM incubated for 24 hrs by Annexin V-PE and 7-AAD staining based flow cytometry (reference value: 4.16 %). The class given is functional. The procedure, abridged:
as §1

For data set [15], the system named is HepG2. The data set is described as follows: Induction of apoptosis in human HepG2 cells assessed as early apoptotic cells at 10 nM incubated for 24 hrs by Annexin V-PE and 7-AAD staining based flow cytometry (reference value: 4.16 %). In kind it is functional. The procedure, abridged:
as §1

For data set [16], the system named is HepG2. Kind of data set: Induction of apoptosis in human HepG2 cells assessed as necrotic cells at 20 nM incubated for 24 hrs by Annexin V-PE and 7-AAD staining based flow cytometry (reference value: 0.34 %). In kind it is functional. The procedure, abridged: as §1
In data set [17] the test system is HepG2. Kind of data set: Induction of apoptosis in human HepG2 cells assessed as late apoptotic cells at 20 nM incubated for 24 hrs by Annexin V-PE and 7-AAD staining based flow cytometry (reference value: 2.33 %). The class given is functional. The procedure, abridged:
as §1

For data set [18], the system named is HepG2. Kind of data set: Induction of apoptosis in human HepG2 cells assessed as early apoptotic cells at 20 nM incubated for 24 hrs by Annexin V-PE and 7-AAD staining based flow cytometry (reference value: 4.16 %). The class given is functional. In outline: as §1
The test system of data set [19] is HepG2. Kind of data set: Inhibition of cell migration in human HepG2 cells at 10 nM measured after 24 hrs by inverted light microscopy method based wound healing assay relative to control. In kind it is functional. In outline:
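Confluent HepG2 monolayer (seeded 3 × 10⁵ cells/well) scratched with a pipette tip and washed with PBS. Incubated in serum-free DMEM with compound at 2.5, 5 or 10 nM for 24 h; CA-4 run in parallel, DMSO as vehicle. Wound imaged at 0 and 24 h by inverted microscope and compared with control.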

Data set [20] in a line: Toxicity in Balb/c nude mouse xenografted with human HepG2 cells assessed as change in body weight at 5 mg/kg, iv administered every 2 days for 21 days (reference value: 7.8 % ). In kind it is organism-based. As to conditions: in vivo, 504 h, time 21 day.
Data set [21] concerns HepG2. The data set is described as follows: Antitumor activity against human HepG2 cells xenografted in Balb/c nude mouse assessed as reduction in tumor volume at 5 mg/kg, iv administered every 2 days for 21 days and measured at 3 days interval during compound dosing. In kind it is functional. Further details: scale not given: the % may be the effect or the level left. As to conditions: time 21 day. The procedure, abridged:
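Nude mice received 200 μL PBS containing HepG2 at 1 × 10⁷ cells/mL subcutaneously in the right armpit. Randomised at 90 mm³ tumour volume, five per group. Compound given iv as a 2.0 mg/mL solution in distilled water, 5 or 10 mg/kg every two days for 21 days, with a water vehicle group. Tumour volume (L × W²/2) and body weight recorded every 3 days. Inhibition = (1 − RTV treated/RTV vehicle) × 100%.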

The nature of data set [22]: Resistance index, ratio of GI50 for antiproliferation activity against human A549/Taxol cells to GI50 for antiproliferation activity against human A549 cells assessed as cell growth inhibition measured after 72 hrs by MTT assay.

Turning to `CCOc1cccc(Nc2nn(C)c3c2Cc2cc(OCC)c(OCCCN)cc2-3)c1`, the GI50 in [1] came to 0.0147 µM. Moreover, the inhibition result in data set [2] is “Dose-dependent effect”. For the same molecule, the Activity in the data set on HepG2 [3] was 19.78%; with HepG2 [4], 56.07%; with HepG2 [5], 3.11%; in the data set with HepG2 [6], 88.46%; in the data set with HepG2 [7] it was “Dose-dependent effect”; in the data set on HepG2 [8], 3.53%. Besides, the Activity is 5.66% in the data set with HepG2 [9]; 4.39% in the data set on HepG2 [10]; 9.58% in the data set with HepG2 [11]; 6.42% in the data set with HepG2 [12]; 4.33% in the data set on HepG2 [13]; 9.75% in the data set with HepG2 [14]. Further, the Activity is recorded as 16.7% in the data set on HepG2 [15]; 0.71% in the data set with HepG2 [16]; 10.7% in the data set on HepG2 [17]; 36.6% in the data set on HepG2 [18]; 8.4% in [20]; 54% with HepG2 [21]. Also, testing at 0.01 µM in the data set on HepG2 [19] gave an inhibition of 58%. For the same molecule, in data set [22], the RatioGI50 is on record as 4.
